Source: article PMC5522708 (Archives of biochemistry and biophysics, 2016)

Legend:
human renalase = human renalase (Homo sapiens, UniProt Q5VYX0); assay type: biochemical, H. sapiens; settings: for inhibition of 6DHNAD oxidation (reductive half reaction): 173 µM 6DHNAD, anaerobic
[1] = molecular target: HsRen (renalase from H. sapiens) (Homo sapiens, UniProt Q5VYX0); experiment: Reductive half-reaction of HsRen; assay type: biochemical; settings: anaerobic, 25 °C; for increase in kred/Kd on addition of ADP: ADP 4–5 mM
In short: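 Anaerobic stopped-flow was run at 25 °C in 20 mM HEPES, pH 7.5, with glucose/glucose oxidase O2 scavenging. HsRen was 6–11 µM post-mix, and flavin reduction was read at 458 nm. DHNR runs included 2 mM octyl-β-glucoside.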

renalase = experiment: HPLC substrate analysis of reduced NR and NMN isomers with renalase; assay type: biochemical; settings: ~12.5 µM renalase, 10 min, HPLC of borohydride-reduced mixtures, pH 7.5
In short: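 Each mixture was split: one half received renalase, the other served as the no-enzyme and stability control. After 10 min, enzyme was removed by 10 kDa ultrafiltration. Filtrates ran on isocratic C18 HPLC (same buffer) with detection at 260/370 nm, corrected for dilution.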

[2] = system: E.coli malate dehydrogenase; settings: competitive; cited from earlier work
HsRen (human renalase) = settings: cited from earlier work; for binding constants of the products: earlier work, no reference given
[3] = molecular target: specific enzymes that have β-NADH as substrate; settings: competitive; cited from earlier work

Sequence of HsRen (renalase from H. sapiens) (Q5VYX0 18-342): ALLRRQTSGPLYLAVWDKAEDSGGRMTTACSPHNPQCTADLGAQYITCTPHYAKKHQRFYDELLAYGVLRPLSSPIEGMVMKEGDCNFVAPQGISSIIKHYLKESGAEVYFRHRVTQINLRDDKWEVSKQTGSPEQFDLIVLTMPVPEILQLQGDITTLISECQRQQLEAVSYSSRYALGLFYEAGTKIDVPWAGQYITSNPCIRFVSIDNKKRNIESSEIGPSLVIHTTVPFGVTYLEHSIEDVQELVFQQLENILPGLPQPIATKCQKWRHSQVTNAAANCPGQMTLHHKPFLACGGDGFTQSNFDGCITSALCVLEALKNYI
Sequence of human renalase (Q5VYX0 18-342): as above

Nc1ncnc2c1ncn2[C@@H]1O[C@H](COP(=O)(O)OP(=O)(O)O)[C@@H](O)[C@H]1O [ADP, adenosine diphosphate]
Kd (human renalase): 15 mM

CNC(=O)c1cccnc1 [methyl nicotinamide]
inhibition of 6DHNAD oxidation (reductive half reaction) (human renalase; HsRen): did not show measureable inhibition

NC(=O)c1ccc[n+]([C@@H]2O[C@H](COP(=O)([O-])O)[C@@H](O)[C@H]2O)c1 [NMN^+, nicotinamide mononucleotide]
inhibition of 6DHNAD oxidation (reductive half reaction) (human renalase; HsRen): did not yield any substrate inhibition

Nc1ncnc2c1ncn2[C@@H]1O[C@H](COP(=O)(O)O)[C@@H](O)[C@H]1O [AMP, adenosine monophosphate]
inhibition of 6DHNAD oxidation (reductive half reaction) (human renalase; HsRen): did not show measureable inhibition

NC(=O)c1ccc[n+]([C@@H]2O[C@H](CO)[C@@H](O)[C@H]2O)c1 [NR^+, nicotinamide riboside]
IC50 (human renalase): > 7.3 mM
inhibition of 6DHNAD oxidation (reductive half reaction) (human renalase; HsRen): did not yield any substrate inhibition

NC(=O)C1=CN(C2OC(COP(=O)(O)O)C(O)C2O)CC=C1 (centres unmarked) [6DHNMN, 6-dihyronicotinamide mononucleotide]
effect of AMP counterpart ligand on kred/Kd ([1]; pH 7.5): no measurable difference
consumed by renalase (substrate) (renalase): consumed

NC(=O)C1=CN([C@@H]2O[C@H](COP(=O)(O)O)[C@@H](O)[C@H]2O)C=CC1 [4DHNMN, 4-dihydronicotinamide mononucleotide]
difference in the Kd for 4DHNMN compared to 4DHNR (human renalase; HsRen): six-fold
inhibition of 6DHNAD oxidation (reductive half reaction) (human renalase; HsRen): inhibitory

NC(=O)C1=CN([C@@H]2O[C@H](CO)[C@@H](O)[C@H]2O)C=CC1 [4DHNR, 4-dihydronicotinamide riboside]
inhibition of 6DHNAD oxidation (reductive half reaction) (human renalase; HsRen): inhibitory

NC(=O)C1=CN([C@@H]2O[C@H](COP(=O)(O)OP(=O)(O)OC[C@H]3O[C@@H](n4cnc5c(N)ncnc54)[C@H](O)[C@@H]3O)[C@@H](O)[C@H]2O)CC=C1 [6DHNAD, 6-dihydronicotinamide adenine dinucleotide]
Ki [2]: 0.034 µM
Kd (HsRen (human renalase); read-out: measured dissociation constant for the substrate): 0.173 mM
Ki values [3]: sub-micromolar range

NC(=O)c1ccc[n+]([C@@H]2O[C@H](COP(=O)([O-])OP(=O)(O)OC[C@H]3O[C@@H](n4cnc5c(N)ncnc54)[C@H](OP(=O)(O)O)[C@@H]3O)[C@@H](O)[C@H]2O)c1 [β-NADP^+, oxidized nicotinamide adenine dinucleotide phosphate]
binding constants of the products (HsRen (human renalase)): low millimolar

NC(=O)C1=CC=CN([C@@H]2O[C@H](COP(=O)(O)O)[C@@H](O)[C@H]2O)C1 [2DHNMN, 2-dihydronicotinamide mononucleotide]
consumed by renalase (substrate) (renalase): consumed

NC(=O)c1ccc[n+]([C@@H]2O[C@H](COP(=O)([O-])OP(=O)(O)OC[C@H]3O[C@@H](n4cnc5c(N)ncnc54)[C@H](O)[C@@H]3O)[C@@H](O)[C@H]2O)c1 [β-NAD^+, oxidized nicotinamide adenine dinucleotide]
binding constants of the products (HsRen (human renalase)): low millimolar

NC(=O)C1=CN([C@@H]2O[C@H](CO)[C@@H](O)[C@H]2O)CC=C1 [6DHNR, 6-dihydornicotinamide riboside]
increase in kred/Kd on addition of ADP ([1]; pH 7.5): 7 fold
increase in kred/Kd on addition of ADP ([1]; pH 7.5, listed as 6-dihydronicotinamide riboside): seven
consumed by renalase (substrate) (renalase): consumed

NC(=O)C1=CC=CN([C@@H]2O[C@H](CO)[C@@H](O)[C@H]2O)C1 [2DHNR]
consumed by renalase (substrate) (renalase): consumed

NC(=O)c1cccnc1 [nicotinamide]
IC50 (human renalase): > 68 mM
inhibition of 6DHNAD oxidation (reductive half reaction) (human renalase; HsRen): did not show measureable inhibition
